Measurements taken from article PMC3048909 (Journal of medicinal chemistry, 2011).
Read-outs that look alike come from different tables or passages of the source.

Experiments:
[1] = molecular target: α4β4-nAChR (Homo sapiens, UniProt P30926+P43681); assay: 86Rb+ efflux assay of nAChR function; format: cell-based
[2] = molecular target: α1*-nAChR (muscle-type α1β1γδ-nAChR) (Homo sapiens, UniProt P02708+P07510+P11230+Q07001); assay: 86Rb+ efflux assay of nAChR function; format: cell-based
[3] = molecular target: α4β2-nAChR (Homo sapiens, UniProt P17787+P43681); assay: 86Rb+ efflux assay of nAChR function; format: cell-based
Chain of α4β2-nAChR (P43681 29-627 limits assumed): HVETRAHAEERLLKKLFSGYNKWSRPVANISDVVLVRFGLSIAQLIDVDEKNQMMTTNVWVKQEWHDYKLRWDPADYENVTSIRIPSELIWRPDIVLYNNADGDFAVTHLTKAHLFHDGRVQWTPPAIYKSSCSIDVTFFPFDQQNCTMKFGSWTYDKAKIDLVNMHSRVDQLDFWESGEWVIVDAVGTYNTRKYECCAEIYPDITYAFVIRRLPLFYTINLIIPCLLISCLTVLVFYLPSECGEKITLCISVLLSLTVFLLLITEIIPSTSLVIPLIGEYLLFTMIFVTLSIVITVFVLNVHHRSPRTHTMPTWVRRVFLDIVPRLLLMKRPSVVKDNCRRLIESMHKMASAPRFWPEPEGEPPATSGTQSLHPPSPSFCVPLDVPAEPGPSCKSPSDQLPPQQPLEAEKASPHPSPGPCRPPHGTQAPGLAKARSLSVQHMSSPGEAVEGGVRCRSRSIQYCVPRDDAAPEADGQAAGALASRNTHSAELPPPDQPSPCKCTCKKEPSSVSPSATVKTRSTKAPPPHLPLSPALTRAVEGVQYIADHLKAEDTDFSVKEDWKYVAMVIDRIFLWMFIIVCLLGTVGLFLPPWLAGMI
Chain of α4β2-nAChR (P17787 26-502): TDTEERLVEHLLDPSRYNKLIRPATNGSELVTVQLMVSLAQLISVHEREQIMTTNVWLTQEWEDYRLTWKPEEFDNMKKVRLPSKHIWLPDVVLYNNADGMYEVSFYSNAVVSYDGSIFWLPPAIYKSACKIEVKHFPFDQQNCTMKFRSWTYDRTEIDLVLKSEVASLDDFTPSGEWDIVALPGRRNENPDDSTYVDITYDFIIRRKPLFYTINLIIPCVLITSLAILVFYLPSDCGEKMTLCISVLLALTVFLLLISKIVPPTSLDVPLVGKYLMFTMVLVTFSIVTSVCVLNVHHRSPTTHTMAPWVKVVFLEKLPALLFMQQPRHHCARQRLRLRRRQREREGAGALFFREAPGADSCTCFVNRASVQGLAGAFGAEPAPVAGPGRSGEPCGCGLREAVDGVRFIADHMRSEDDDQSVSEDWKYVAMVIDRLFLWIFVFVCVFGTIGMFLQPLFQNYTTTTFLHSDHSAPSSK

[4] = test system: nicotine-induced antinociception (hot-plate); assay: Blockade of nicotine-induced antinociception, hot-plate test; format: in vivo, mice; conditions: for ED50: Mus musculus, read-out: AD50 Hot-plate
How it was run: (§1)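 Male ICR mice (20–25 g) were given the test compound to block the acute effects of nicotine. Dose-response curves used at least four doses of test compound, with at least eight mice per dose group. Results are AD50 (mg/kg) with confidence limits, or % effect at the highest dose tested.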

[5] = test system: nicotine-induced antinociception (tail-flick); assay: Blockade of nicotine-induced antinociception, tail-flick test; format: in vivo, mice; conditions: for ED50: Mus musculus, read-out: AD50 Tail-flick; for AD50 Tail-flick: mice, antagonism of acute nicotine, parentheses: confidence limits; for More potent in the tail-flick test: relative to (S,S)-4a
How it was run: as §1

[6] = molecular target: α3β4*-nAChR (Homo sapiens, UniProt P30926+P32297); assay: 86Rb+ efflux assay of nAChR function; format: cell-based
Chain of α3β4*-nAChR (P32297 32-505): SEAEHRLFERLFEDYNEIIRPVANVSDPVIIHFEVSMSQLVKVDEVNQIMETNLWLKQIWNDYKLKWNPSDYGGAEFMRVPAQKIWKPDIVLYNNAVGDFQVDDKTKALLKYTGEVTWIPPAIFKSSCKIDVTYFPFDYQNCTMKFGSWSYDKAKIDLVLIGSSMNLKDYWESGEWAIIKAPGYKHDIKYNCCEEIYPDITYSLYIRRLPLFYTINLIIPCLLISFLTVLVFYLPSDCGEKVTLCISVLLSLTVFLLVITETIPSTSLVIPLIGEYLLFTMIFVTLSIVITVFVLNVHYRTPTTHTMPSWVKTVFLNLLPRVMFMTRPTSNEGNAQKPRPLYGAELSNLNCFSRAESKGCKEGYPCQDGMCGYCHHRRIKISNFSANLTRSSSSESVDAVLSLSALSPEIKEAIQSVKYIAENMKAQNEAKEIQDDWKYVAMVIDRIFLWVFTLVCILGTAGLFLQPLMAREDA
Chain of α3β4*-nAChR (P30926 22-498): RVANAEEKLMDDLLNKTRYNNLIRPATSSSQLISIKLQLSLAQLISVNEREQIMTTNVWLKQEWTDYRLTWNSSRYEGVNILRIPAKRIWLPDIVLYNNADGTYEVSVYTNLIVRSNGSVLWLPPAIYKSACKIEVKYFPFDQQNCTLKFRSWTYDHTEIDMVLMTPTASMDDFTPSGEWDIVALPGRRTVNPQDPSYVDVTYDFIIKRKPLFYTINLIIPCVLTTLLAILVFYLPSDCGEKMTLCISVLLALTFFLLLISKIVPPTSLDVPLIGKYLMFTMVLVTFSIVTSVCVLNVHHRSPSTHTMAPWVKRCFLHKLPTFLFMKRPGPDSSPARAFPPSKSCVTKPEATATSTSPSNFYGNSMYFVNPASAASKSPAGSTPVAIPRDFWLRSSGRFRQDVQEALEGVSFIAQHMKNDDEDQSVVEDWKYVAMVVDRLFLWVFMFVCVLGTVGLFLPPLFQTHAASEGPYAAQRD

[7] = molecular target: T1, human DAT (Homo sapiens, UniProt Q01959); assay: [3H]DA uptake inhibition, HEK-293 cells expressing human DAT; format: cell-based; conditions: for Increase in potency for inhibition of DA uptake: relative to (S,S)-5a
T1 sequence (Q01959 whole entry): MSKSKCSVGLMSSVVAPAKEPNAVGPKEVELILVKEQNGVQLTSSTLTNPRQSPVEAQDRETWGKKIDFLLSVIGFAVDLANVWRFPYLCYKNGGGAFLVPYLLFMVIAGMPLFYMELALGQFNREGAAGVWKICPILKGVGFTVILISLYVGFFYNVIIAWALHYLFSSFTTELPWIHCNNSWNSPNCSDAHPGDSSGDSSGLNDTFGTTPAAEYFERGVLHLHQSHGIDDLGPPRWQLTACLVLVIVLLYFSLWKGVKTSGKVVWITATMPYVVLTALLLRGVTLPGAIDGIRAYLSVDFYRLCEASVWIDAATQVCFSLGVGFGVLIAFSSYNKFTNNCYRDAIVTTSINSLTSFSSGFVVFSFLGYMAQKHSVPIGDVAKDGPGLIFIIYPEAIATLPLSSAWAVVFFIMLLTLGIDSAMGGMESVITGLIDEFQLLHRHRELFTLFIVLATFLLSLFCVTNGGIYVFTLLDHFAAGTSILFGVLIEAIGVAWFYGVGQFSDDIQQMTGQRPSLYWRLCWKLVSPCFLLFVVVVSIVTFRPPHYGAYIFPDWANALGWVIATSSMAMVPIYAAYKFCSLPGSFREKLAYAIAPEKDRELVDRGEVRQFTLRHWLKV

[8] = test system: nicotine-induced locomotor depression; assay: Blockade of nicotine-induced locomotor depression; format: in vivo, mice; conditions: for ED50: Mus musculus, read-out: AD50 Locomotion; for AD50 Locomotion: mice, antagonism of acute nicotine, parentheses: confidence limits
How it was run: as §1

[9] = test system: nicotine-induced hypothermia; assay: Blockade of nicotine-induced hypothermia; format: in vivo, mice; conditions: for ED50: Mus musculus, read-out: AD50 Hypothermia
How it was run: as §1

[10] = molecular target: human NET (Homo sapiens, UniProt P23975); assay: [3H]NE uptake inhibition, HEK-293 cells expressing human NET; format: cell-based
[11] = test system: nicotine-induced antinociception (hot-plate); conditions: mice, antagonism of acute nicotine; parentheses: confidence limits; cited from earlier work
[12] = test system: nicotine-induced antinociception (tail-flick); conditions: mice, antagonism of acute nicotine; parentheses: confidence limits; cited from earlier work
[13] = test system: nicotine-induced locomotor depression; conditions: mice, antagonism of acute nicotine; parentheses: confidence limits; cited from earlier work
[14] = test system: nicotine-induced CPP; conditions: mice, blockade of nicotine-induced CPP; cited from earlier work
[15] = test system: nicotine-induced hypothermia; conditions: mice, antagonism of acute nicotine; parentheses: confidence limits; cited from earlier work
[16] = test system: nicotine-induced CPP; assay: Blockade of nicotine-induced conditioned place preference; format: in vivo, mice; conditions: for AD50 CPP: mice, blockade of nicotine-induced CPP
[17] = molecular target: human SERT (Homo sapiens, UniProt P31645); assay: [3H]5HT uptake inhibition, HEK-293 cells expressing human SERT; format: cell-based; conditions: relative to (S,S)-5a
[18] = molecular target: T1, human DAT; conditions: HEK-293 cells, mean ± standard error; cited from earlier work
[19] = mice, antagonism of acute nicotine, parentheses: confidence limits

Chain of α1*-nAChR (muscle-type α1β1γδ-nAChR) (P02708 21-457): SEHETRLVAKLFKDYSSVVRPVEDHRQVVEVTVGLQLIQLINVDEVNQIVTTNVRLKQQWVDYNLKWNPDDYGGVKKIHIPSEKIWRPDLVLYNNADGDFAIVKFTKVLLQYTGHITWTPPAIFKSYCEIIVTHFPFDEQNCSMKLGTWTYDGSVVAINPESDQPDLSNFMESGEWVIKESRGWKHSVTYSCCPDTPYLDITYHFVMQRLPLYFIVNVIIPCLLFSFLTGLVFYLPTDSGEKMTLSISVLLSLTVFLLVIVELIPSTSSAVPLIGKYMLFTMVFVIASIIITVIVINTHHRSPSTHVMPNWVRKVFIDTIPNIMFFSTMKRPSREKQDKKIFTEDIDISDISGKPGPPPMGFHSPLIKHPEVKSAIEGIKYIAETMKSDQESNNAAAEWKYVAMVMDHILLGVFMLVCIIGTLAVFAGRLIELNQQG
Chain of α1*-nAChR (muscle-type α1β1γδ-nAChR) (P11230 24-501): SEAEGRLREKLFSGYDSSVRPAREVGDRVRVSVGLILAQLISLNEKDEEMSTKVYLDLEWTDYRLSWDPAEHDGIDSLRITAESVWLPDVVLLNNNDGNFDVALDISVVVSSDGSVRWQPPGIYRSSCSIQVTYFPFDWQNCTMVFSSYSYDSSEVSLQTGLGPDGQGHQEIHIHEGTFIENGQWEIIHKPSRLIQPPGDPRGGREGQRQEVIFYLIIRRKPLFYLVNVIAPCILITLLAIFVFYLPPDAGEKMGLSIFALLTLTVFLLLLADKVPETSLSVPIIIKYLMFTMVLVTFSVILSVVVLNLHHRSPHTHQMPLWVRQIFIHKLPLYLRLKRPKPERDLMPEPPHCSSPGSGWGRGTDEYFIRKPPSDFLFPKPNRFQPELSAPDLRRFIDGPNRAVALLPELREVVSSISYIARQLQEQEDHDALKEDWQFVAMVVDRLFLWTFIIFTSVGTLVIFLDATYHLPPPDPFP
Chain of α1*-nAChR (muscle-type α1β1γδ-nAChR) (P07510 23-517): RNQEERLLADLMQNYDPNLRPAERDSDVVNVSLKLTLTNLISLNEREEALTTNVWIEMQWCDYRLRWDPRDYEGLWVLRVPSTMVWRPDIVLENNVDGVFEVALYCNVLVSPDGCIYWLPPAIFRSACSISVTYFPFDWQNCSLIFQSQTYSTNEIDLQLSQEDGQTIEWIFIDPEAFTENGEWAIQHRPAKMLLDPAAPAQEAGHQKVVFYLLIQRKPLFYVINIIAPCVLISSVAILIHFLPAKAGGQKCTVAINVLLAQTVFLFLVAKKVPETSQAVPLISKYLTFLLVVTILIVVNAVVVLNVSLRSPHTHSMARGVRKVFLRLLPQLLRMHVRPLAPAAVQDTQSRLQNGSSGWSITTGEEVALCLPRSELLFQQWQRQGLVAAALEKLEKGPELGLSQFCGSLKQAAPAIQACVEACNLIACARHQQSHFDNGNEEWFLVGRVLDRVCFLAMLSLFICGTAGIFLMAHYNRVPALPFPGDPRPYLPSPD
Chain of α1*-nAChR (muscle-type α1β1γδ-nAChR) (Q07001 22-517): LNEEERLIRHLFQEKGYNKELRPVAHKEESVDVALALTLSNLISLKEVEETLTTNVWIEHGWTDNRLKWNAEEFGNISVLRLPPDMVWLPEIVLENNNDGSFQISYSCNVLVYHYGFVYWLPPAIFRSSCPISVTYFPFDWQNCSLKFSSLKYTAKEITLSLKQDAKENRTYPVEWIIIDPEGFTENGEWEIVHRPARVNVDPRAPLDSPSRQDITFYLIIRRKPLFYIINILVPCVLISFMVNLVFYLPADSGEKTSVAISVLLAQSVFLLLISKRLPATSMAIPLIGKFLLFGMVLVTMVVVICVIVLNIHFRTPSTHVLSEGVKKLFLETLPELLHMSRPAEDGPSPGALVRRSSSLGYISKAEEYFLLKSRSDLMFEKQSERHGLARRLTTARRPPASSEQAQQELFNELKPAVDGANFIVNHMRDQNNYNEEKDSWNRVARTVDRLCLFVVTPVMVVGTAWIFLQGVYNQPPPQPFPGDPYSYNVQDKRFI
Chain of α4β4-nAChR (P43681 29-627 limits assumed): as the sequence (P43681 29-627 limits assumed) above
Chain of α4β4-nAChR (P30926 22-498): as the sequence (P30926 22-498) above

Structure (SMILES) | IC50 [1] | IC50 [2] | IC50 [3] | ED50 [4] | ED50 [5] | IC50 [6] | IC50 [7] | ED50 [8] | ED50 [9] | IC50 [10] | other results
CCC[C@@H]1NC(C)(C)CO[C@H]1c1cccc(Cl)c1 [(S,S)-5h, (S,S)-2-(3'-Chlorophenyl)-5,5-dimethyl-3-propylmorpholine] | 8 µM | 5 µM | 9.5 µM | > 20 mg/kg | 0.017 mg/kg | 3.1 µM | 0.006 ± 0.001 µM | 0.49 mg/kg | > 20 mg/kg | 0.009 ± 0.002 µM | AD50 Tail-flick [5]: 0.017 (0.002–0.15) mg/kg; AD50 Locomotion [8]: 0.49(0.3–6.6) mg/kg
C[C@H]1NC(C)(C)CO[C@@H]1c1cccc(Cl)c1 [(R,R)-5a, (R,R)-2-(3'-Chlorophenyl)-3,5,5-trimethylmorpholine] |  | 9.4 µM |  | 3.9 mg/kg | 1.26 mg/kg |  |  | > 20 mg/kg | > 20 mg/kg |  | 
C[C@@H]1NC(C)(C)CO[C@H]1c1cccc(Br)c1 [(S,S)-5c, (S,S)-2-(3'-Bromophenyl)-3,5,5-trimethylmorpholine] | 11 µM | 7.3 µM | 12 µM | > 20 mg/kg | 0.006 mg/kg | 1.4 µM | 0.044 ± 0.003 µM |  | > 20 mg/kg | 0.15 ± 0.02 µM | More potent in the tail-flick test [5]: ~ 33 times; More potent at α3β4*-nAChR ([6]; relative to (S,S)-5a): ~ 2 fold; Increase in potency for inhibition of DA uptake [7]: 5 fold; AD50 Locomotion [8]: 2.1 (0.9–4.8) mg/kg
C[C@@H]1NC(C)(C)CO[C@@]1(O)c1cccc(Cl)c1 [(S,S)-4a, (S,S)-2-(3'-chlorophenyl)-3,5,5-trimethylmorpholine-2-ol] |  |  |  |  |  |  |  |  |  |  | Potency as functional antagonist of α4β2-nAChR, higher than ([3]; relative to (R,R)-4a): ~ 10 fold; AD50 Hot-plate [11]: 1.0 (0.2–2.2) mg/kg; AD50 Tail-flick [12]: 0.2 (0.06–0.7) mg/kg; AD50 Locomotion [13]: 0.9 (0.2–5.7) mg/kg; AD50 CPP [14]: 0.1 mg/kg
CC(NC(C)(C)C)C(=O)c1cccc(Cl)c1 (stereo not drawn) [compound 2, bupropion] |  |  |  |  |  |  |  |  |  |  | AD50 Hot-plate [11]: 15 (6–19) mg/kg; AD50 Hypothermia [15]: 9.2 (4–23) mg/kg; AD50 Locomotion [13]: 4.9 (0.9–46) mg/kg; AD50 CPP [14]: 0.35 mg/kg
CCCN1[C@@H](C)[C@H](c2cccc(Cl)c2)OCC1(C)C [(S,S)-5f, (S,S)-2-(3'-Chlorophenyl)-3,5,5-trimethyl-4-propylmorpholine] | 5.8 µM | 5.5 µM | 12 µM | > 20 mg/kg | 0.056 mg/kg | 0.98 µM | 0.061 ± 0.02 µM | > 20 mg/kg | > 20 mg/kg | 0.013 ± 0.0036 µM | AD50 CPP [16]: 0.03 mg/kg
C[C@@H]1NC(C)(C)CO[C@H]1c1cccc(F)c1 [(S,S)-5b, (S,S)-2-(3’-Fluorophenyl)-3,5,5-trimethylmorpholine] | 55 µM | 34 µM | 23 µM | > 20 mg/kg | 0.02 mg/kg | 5.6 µM | 0.061 ± 0.02 µM | 4.7 mg/kg | > 20 mg/kg | 0.032 ± 0.003 µM | More potent as DA uptake inhibitor ([7]; compared to (S,S)-4a): 10 fold; Increase in potency for inhibition of DA uptake [7]: 3.7 fold; Decrease in potency for inhibition of 5HT uptake [17]: 12 fold; More potent as NE uptake inhibitor ([10]; compared to (S,S)-4a): 5.6 fold; Increase in potency for inhibition of NE uptake ([10]; relative to (S,S)-5a): 3.2 fold
CC[C@@H]1NC(C)(C)CO[C@H]1c1cccc(Cl)c1 [(S,S)-5g, (S,S)-2-(3'-Chlorophenyl)-3-ethyl-5,5-dimethylmorpholine] | 15 µM | 13 µM | 14 µM | 9.6 mg/kg | 0.018 mg/kg | 5.6 µM | 0.023 ± 0.005 µM | 2.7 mg/kg | 2.5 mg/kg | 0.019 ± 0.003 µM | AD50 Tail-flick [5]: 0.018 (0.009–0.03) mg/kg
C[C@@H]1NC(C)(C)CO[C@H]1c1cccc(Cl)c1 [(S,S)-5a, (S,S)-2-(3'-Chlorophenyl)-3,5,5-trimethylmorpholine] |  |  |  | > 20 mg/kg | 0.036 mg/kg |  |  | > 20 mg/kg | > 20 mg/kg |  | AD50 Hot-plate [4, 19]: inactive; AD50 Tail-flick [5]: 0.036 (0.012–0.1) mg/kg; More potent in the tail-flick test [5]: 5.5 times; AD50 Hypothermia [9, 19]: inactive
C[C@H]1[C@H](c2cccc(Cl)c2)OCC(C)(C)N1C [(S,S)-5d, (S,S)-2-(3'-Chlorophenyl)-3,4,5,5-tetramethylmorpholine] | 23 µM | 21 µM | 16 µM | > 20 mg/kg | 0.13 mg/kg | 2.8 µM | 0.23 ± 0.06 µM | 3.8 mg/kg | > 20 mg/kg | 0.17 ± 0.02 µM | 
CCN1[C@@H](C)[C@H](c2cccc(Cl)c2)OCC1(C)C [(S,S)-5e, (S,S)-2-(3'-Chlorophenyl)-4-ethyl-3,5,5-trimethylmorpholine] | 6.4 µM | 14 µM | 7.2 µM | > 20 mg/kg | 0.029 mg/kg | 0.79 µM | 0.044 ± 0.009 µM | > 20 mg/kg | > 20 mg/kg | 0.024 ± 0.008 µM | AD50 CPP [16]: 0.025 mg/kg; More potent in blocking nicotine-induced CPP ([16]; relative to (S,S)-4a): 4 fold
C[C@H]1NC(C)(C)CO[C@]1(O)c1cccc(Cl)c1 [(R,R)-4a, (R,R)-2-(3'-chlorophenyl)-3,5,5-trimethylmorpholine-2-ol] |  |  |  |  |  |  |  |  |  |  | Monoamine Uptake Inhibition IC50 [3H]DA [18]: inactive; AD50 Hot-plate [11]: 10.3 (5.7–17.1) mg/kg; AD50 Hypothermia [15]: IA (IA = AD50 > 20 mg/kg); AD50 Tail-flick [12]: 2.5 (1.2–3.6) mg/kg; AD50 Locomotion [13]: IA (IA = AD50 > 20 mg/kg)
